Active and inactive are the calls of the source. The calls are words filed in the database; no cut-off is given here.
Legend:
[1] = target: Ubiquitin carboxyl-terminal hydrolase isozyme L1 (Homo sapiens) (UniProt P09936); test: Inhibition of UCHL1 in HEK293T cell lysates assessed as enzyme recovery at 250 uM using HA-tagged vinyl-sulfone as substrate […] followed by 10-fold dilution and subsequent substrate addition measured within 15 mins by Western blot analysis; assay type: subcellular; conditions: Lysate
Ubiquitin carboxyl-terminal hydrolase isozyme L1 (Homo sapiens), sequence (P09936 whole entry, looked up): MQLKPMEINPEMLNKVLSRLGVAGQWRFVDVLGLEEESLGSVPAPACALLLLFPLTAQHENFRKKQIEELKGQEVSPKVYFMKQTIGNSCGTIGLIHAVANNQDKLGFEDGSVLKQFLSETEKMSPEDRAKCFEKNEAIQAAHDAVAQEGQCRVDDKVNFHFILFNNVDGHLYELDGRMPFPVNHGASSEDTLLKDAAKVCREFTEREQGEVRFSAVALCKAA

[2] = Inhibition of deubiquitinase in HEK293T cells expressing N-terminal HA-tagged ubiquitin assessed as stabilization of HMW-Ub proteins after 2 hrs by Western blot analysis; assay type: cell-based, Homo sapiens
Chymotrypsin [3] = target: Chymotrypsin (Homo sapiens, UniProt Q99895+P17538+P40313+Q6GPI1); test: (§1) Substrate activity at chymotrypsin (unknown origin) by Michaelis-Menten plot analysis; assay type: ADME, protein assay
In short: (§2)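 Diarylcarbonate hydrolysis by chymotrypsin or trypsin measured across substrate concentrations; velocity versus substrate concentration fit for Km and kcat.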

chymotrypsin [4] = target: chymotrypsin (Homo sapiens, UniProt P17538+P40313+Q6GPI1+Q99895); test: as §1; assay type: ADME, protein assay; conditions: chymotrypsin (isolated enzyme, unknown origin); in short: as §2
Papain (Carica papaya) = target: T1, Papain (Carica papaya) (UniProt P00784); test: Inhibition of papaya papain at 100 uM using Z-Arg-AMC as substrate preincubated for 30 mins followed by substrate addition by fluorescence assay
T1 sequence (whole entry): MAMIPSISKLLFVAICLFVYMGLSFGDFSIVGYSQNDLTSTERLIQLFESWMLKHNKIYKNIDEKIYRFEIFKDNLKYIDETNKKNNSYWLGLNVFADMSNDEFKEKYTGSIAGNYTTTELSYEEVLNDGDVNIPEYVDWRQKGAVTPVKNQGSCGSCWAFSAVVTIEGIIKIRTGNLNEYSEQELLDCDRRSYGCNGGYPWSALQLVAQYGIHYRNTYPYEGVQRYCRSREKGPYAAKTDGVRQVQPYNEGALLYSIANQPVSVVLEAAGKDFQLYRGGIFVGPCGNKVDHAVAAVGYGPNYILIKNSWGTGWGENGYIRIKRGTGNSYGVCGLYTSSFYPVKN
In short: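 Enzyme (papain or ficin) preincubated 30 min with inhibitor at 100 μM, then Z-Arg-AMC substrate added at 300 μM; AMC release followed.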

[5] = target: T2, Ubiquitin carboxyl-terminal hydrolase 8 (Homo sapiens) (UniProt P40818); test: Inhibition of USP8 in HEK293T cell lysates assessed as enzyme recovery at 250 uM using HA-tagged vinyl-sulfone as substrate preincubated for 40 mins followed by 10-fold dilution and subsequent substrate addition measured up to 2 hrs by Western blot analysis; assay type: subcellular; conditions: Lysate
T2 sequence (whole entry): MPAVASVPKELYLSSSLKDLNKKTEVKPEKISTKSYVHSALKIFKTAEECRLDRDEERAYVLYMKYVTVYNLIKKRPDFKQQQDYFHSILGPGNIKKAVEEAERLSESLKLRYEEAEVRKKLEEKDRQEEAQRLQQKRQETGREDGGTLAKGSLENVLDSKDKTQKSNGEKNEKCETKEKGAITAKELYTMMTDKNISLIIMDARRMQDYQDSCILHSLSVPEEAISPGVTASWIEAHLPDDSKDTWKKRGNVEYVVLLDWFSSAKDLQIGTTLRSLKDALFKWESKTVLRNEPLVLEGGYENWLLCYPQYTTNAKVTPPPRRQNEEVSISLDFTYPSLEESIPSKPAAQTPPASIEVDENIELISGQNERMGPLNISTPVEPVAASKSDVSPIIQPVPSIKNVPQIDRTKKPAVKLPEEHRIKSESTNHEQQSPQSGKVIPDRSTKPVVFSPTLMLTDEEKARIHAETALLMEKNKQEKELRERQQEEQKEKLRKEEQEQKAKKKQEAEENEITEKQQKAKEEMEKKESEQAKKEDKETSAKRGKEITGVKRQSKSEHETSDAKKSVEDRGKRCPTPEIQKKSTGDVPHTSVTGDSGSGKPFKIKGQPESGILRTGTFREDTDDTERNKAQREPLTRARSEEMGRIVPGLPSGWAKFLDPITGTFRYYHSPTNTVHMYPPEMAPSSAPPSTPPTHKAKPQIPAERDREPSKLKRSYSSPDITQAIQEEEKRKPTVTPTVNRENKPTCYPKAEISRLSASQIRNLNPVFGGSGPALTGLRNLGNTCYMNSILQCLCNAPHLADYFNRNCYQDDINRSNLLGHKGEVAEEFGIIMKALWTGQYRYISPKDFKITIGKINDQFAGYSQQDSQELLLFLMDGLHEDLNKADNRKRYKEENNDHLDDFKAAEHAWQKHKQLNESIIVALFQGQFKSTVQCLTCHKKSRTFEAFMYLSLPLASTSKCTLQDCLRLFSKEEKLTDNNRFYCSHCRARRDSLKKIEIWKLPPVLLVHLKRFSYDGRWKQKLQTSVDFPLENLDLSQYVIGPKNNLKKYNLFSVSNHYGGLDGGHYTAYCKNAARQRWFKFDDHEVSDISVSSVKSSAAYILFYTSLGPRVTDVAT

[6] = target: Ubiquitin carboxyl-terminal hydrolase 7 (Homo sapiens) (UniProt Q93009); test: Inhibition of USP7 in human MCF7 cells assessed as increase in p21 expression at 25 uM after 4 hrs by Western blot analysis; assay type: cell-based
Ubiquitin carboxyl-terminal hydrolase 7 (Homo sapiens), sequence (Q93009 whole entry, looked up, the tested form may be a part): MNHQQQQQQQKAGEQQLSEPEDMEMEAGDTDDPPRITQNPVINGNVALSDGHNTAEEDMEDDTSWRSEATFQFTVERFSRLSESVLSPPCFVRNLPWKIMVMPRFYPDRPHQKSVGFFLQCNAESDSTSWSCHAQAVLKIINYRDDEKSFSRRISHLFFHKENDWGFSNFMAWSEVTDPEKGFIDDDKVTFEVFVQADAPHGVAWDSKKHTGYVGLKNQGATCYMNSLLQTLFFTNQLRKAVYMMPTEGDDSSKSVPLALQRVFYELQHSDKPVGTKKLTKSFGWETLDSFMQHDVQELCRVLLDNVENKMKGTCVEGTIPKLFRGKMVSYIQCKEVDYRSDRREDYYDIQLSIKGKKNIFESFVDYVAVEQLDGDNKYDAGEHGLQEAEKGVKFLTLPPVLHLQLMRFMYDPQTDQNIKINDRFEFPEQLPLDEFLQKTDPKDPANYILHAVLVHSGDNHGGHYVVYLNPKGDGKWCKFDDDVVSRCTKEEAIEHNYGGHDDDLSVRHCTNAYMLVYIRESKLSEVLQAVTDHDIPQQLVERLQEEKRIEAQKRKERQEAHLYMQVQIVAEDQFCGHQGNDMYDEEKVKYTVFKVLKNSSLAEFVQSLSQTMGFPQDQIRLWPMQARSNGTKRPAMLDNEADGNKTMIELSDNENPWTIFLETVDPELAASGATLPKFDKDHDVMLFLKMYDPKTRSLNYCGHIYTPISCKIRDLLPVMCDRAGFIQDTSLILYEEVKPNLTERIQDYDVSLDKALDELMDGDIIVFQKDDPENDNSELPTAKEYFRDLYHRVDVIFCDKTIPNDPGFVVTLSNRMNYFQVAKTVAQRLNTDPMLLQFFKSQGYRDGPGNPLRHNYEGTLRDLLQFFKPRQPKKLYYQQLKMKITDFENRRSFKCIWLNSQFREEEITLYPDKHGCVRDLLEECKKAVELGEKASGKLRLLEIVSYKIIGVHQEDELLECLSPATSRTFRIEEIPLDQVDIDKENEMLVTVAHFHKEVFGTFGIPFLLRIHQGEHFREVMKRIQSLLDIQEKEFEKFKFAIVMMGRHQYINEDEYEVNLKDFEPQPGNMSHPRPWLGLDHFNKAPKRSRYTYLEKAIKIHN
In short: (§3)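 MCF7 cells treated with compound for 4 h. Mdm2, p53 and p21 levels were determined by immunoblotting.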

MCF7 = test: Cytotoxicity against human MCF7 cells assessed as decrease in cell viability treated every 24 hrs measured after 72 hrs by alamar blue assay; assay type: functional, cell-based
In short: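 MCF7 or B16/F10 cells dosed with compound every 24 h. Viable cells were quantified with Alamar Blue after 72 h.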

[7] = target: Ubiquitin carboxyl-terminal hydrolase 7 (Homo sapiens) (UniProt Q93009); test: Inhibition of USP7 in HEK293T cell lysates assessed as enzyme recovery at 250 uM using HA-tagged vinyl-sulfone as substrate […] followed by 10-fold dilution and subsequent substrate addition measured up to 2 hrs by Western blot analysis; assay type: subcellular; conditions: Lysate
[8] = target: Ubiquitin carboxyl-terminal hydrolase 9X (Homo sapiens) (UniProt Q93008); test: Inhibition of recombinant His6-tagged USP9x catalytic domain (unknown origin) using Ub-AMC as substrate by fluorescence assay; conditions: TDE = time-dependent effect
Ubiquitin carboxyl-terminal hydrolase 9X (Homo sapiens), sequence (Q93008 whole entry, the tested form may be a part): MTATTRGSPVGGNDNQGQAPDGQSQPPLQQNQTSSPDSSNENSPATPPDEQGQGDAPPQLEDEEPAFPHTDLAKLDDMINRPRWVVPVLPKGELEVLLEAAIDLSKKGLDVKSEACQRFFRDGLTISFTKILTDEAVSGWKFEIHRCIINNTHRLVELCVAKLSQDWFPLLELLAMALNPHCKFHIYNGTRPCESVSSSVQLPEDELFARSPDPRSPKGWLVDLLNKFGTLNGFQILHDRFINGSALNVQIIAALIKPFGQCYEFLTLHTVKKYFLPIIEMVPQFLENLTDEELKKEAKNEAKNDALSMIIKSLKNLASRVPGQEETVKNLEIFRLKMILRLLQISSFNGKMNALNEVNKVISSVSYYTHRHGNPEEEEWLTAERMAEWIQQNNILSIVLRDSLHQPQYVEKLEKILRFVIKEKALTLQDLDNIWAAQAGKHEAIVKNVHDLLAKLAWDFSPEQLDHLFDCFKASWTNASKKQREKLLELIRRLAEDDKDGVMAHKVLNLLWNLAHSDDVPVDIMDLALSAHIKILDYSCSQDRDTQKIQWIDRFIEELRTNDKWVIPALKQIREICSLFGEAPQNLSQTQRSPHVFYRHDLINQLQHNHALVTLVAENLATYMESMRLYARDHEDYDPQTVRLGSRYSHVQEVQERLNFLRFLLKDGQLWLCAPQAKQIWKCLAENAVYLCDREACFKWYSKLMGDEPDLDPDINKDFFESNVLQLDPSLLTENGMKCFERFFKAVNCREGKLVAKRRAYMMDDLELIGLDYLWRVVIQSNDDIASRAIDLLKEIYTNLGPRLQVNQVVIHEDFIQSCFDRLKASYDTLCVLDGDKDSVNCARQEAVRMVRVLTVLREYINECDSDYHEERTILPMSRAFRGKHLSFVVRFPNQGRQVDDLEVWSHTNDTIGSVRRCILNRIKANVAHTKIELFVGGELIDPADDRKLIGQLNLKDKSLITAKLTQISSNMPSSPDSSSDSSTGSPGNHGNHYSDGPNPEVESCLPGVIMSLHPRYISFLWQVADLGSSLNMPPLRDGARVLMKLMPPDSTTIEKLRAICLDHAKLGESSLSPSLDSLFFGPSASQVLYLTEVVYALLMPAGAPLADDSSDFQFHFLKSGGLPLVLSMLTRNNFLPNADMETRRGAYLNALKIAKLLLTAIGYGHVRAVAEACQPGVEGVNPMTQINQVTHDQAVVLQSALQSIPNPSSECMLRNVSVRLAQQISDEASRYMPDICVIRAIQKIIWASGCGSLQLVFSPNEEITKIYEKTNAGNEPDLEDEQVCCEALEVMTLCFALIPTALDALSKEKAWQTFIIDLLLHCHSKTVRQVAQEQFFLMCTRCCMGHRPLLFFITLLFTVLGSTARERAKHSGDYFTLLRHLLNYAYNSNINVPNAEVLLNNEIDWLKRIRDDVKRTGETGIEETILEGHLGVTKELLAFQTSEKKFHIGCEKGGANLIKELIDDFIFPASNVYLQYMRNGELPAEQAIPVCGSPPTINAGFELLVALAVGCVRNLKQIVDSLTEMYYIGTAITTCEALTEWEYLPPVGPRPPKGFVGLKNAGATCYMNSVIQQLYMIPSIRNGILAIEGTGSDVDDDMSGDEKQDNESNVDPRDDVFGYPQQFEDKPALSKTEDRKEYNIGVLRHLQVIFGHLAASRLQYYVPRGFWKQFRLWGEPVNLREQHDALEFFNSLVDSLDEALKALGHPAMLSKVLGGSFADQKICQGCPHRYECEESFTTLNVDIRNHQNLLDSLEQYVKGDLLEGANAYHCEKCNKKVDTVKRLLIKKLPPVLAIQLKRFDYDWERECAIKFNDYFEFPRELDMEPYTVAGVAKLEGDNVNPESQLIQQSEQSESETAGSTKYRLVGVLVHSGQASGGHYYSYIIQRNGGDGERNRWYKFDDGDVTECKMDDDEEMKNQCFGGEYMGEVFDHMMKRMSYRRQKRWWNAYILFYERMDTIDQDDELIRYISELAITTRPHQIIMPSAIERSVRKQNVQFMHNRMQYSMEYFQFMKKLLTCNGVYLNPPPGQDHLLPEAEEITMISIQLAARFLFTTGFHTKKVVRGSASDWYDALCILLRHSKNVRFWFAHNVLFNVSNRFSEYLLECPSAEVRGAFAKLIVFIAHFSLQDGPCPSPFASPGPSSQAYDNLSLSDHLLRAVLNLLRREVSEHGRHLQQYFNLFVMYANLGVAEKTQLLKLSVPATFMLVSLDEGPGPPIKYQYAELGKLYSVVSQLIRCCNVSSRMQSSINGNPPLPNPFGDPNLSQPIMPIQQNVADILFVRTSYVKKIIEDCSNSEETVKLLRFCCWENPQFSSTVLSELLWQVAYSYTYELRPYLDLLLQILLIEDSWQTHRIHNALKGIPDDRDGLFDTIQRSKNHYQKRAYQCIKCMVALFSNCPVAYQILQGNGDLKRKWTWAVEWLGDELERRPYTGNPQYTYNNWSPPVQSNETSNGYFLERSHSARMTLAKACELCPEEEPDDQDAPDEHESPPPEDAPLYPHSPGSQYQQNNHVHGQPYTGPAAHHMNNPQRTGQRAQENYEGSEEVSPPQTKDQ

[9] = Inhibition of deubiquitinase in HEK293T cells assessed as stabilization of K48-linked HMW-Ub protein by Western blot analysis; assay type: cell-based, Homo sapiens
[10] = target: T2, Ubiquitin carboxyl-terminal hydrolase 8 (Homo sapiens); test: Inhibition of USP8 in HEK293T cell lysates at 25 uM using HA-tagged vinyl-sulfone as substrate measured after 2 to 30 mins by Western blot analysis; assay type: subcellular; conditions: Lysate
In short: (§4)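 HEK 293T lysate (1.5 mg/ml) given compound (25 μM) or DMSO at the same time as HA-Ub-VS (1.5 μM). Aliquots withdrawn over time were run on SDS-PAGE and immunoblotted for HA.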

[11] = target: Ubiquitin carboxyl-terminal hydrolase 7 (Homo sapiens) (UniProt Q93009); test: Inhibition of USP7 in human MCF7 cells assessed as decrease in Mdm2 expression at 25 uM after 4 hrs by Western blot analysis; assay type: cell-based; in short: as §3
[12] = target: Ubiquitin carboxyl-terminal hydrolase 9X (Homo sapiens) (UniProt Q93008); test: Inhibition of USP9x in human K562 cells assessed as decrease in Bcr-Abl expression at 50 uM measured after 2 hrs by Western blot analysis; assay type: cell-based
In short: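 K562 cells treated with 50 μM compound for 2 h. Lysates were sonicated in SDS, and Bcr-Abl was immunoblotted with anti-Abl antibody.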

[13] = target: Ubiquitin carboxyl-terminal hydrolase 15 (Homo sapiens) (UniProt Q9Y4E8); test: Inhibition of USP15 in HEK293T cell lysates at 25 uM using HA-tagged vinyl-sulfone as substrate measured after 2 to 30 mins by Western blot analysis; assay type: subcellular; conditions: Lysate; in short: as §4
Ubiquitin carboxyl-terminal hydrolase 15 (Homo sapiens), sequence (Q9Y4E8 whole entry): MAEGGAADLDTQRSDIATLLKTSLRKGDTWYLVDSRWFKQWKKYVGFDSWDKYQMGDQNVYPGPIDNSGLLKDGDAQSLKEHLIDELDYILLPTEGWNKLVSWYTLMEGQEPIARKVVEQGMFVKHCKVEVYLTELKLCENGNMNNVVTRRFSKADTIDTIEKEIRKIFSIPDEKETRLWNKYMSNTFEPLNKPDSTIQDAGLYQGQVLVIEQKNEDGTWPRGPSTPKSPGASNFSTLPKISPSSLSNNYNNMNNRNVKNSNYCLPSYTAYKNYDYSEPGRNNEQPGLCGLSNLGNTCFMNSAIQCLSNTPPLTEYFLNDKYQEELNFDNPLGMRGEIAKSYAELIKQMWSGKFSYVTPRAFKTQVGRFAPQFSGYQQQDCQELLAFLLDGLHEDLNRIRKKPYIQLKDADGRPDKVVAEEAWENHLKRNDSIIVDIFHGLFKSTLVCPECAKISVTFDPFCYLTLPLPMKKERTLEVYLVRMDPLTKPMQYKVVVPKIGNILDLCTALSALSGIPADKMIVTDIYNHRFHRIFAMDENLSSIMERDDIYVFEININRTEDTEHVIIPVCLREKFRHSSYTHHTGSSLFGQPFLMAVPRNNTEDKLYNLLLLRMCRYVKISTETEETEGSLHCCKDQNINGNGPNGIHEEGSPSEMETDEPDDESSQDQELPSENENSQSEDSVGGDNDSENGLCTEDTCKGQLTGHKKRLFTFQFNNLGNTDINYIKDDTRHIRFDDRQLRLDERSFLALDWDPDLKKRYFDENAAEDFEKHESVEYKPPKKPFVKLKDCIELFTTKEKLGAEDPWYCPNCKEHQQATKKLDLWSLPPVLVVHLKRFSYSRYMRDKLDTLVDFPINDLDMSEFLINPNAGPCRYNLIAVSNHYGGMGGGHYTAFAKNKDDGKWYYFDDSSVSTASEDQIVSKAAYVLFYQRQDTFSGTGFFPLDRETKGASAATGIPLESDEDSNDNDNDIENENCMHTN

inhibition [1]: Active
EC50 [2]: 20 µM
Kcat (Chymotrypsin [3]): 0.03 s⁻¹
Km (chymotrypsin [4]): 1 µM
inhibition (Papain (Carica papaya)): inactive
inhibition [5]: inactive
inhibition [6]: Active
inhibition [7]: inactive
inhibition [8]: Tde
EC50 [9]: < 50 µM
inhibition [10]: inactive
inhibition [11]: Active
inhibition [12]: Active
inhibition [13]: inactive
Structure (SMILES): NCc1ccc(OC(=O)Oc2ccc3ccccc3c2)cc1
Activity (MCF7): Active
